# Assay outcomes deposited in PubChem by several laboratories.
# An excerpt weighted towards active compounds, which were near 1.3% of everything screened.
# CHT block – inhibitors of human choline transporter CHT | hit rate 0.86% among 310,000 | B-score at 10 µM | CHT-expressing cells, membrane potential dye, choline response; active compounds read low;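 active means B-score over 3 SD under the library average, and starting fluorescence ratio not unusually high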;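 further: choline stimulus applied at its EC90 after an EC20 pre-addition; B-score computed on integrated fluorescence ratio after choline addition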
# Target sequence (Q9GZV3 whole entry, looked up): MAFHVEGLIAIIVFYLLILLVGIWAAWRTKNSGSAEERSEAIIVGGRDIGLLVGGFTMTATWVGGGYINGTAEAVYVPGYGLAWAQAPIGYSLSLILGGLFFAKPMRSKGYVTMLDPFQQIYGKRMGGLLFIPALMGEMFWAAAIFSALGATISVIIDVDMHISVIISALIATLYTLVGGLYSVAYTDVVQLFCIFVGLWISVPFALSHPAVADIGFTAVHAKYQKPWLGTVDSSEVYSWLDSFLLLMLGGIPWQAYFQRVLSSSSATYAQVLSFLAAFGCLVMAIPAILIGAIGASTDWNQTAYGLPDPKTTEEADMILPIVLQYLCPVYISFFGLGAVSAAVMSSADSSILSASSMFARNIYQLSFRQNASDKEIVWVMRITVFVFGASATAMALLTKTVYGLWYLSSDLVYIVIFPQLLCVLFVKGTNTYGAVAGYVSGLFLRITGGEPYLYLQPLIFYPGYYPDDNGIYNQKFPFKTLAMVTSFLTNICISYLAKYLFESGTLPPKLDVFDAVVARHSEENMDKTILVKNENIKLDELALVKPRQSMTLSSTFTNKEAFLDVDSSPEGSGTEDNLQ
# procasp3 activ – procaspase-3 (human) activation; recombinant procaspase-3 D3A, Ac-DEVD-pNA absorbance 405 nm; activation, % at 8.5 µM; hit rate 0.11% among 330,000; AID 463141;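 active means activation above the mean of all tested compounds plus 3 SD, cut at about 21% in these data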;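 further: 0% = DMSO alone and 100% = DMSO wells spiked with extra 5 µM PC-3 D3A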
#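 Assay system – Procaspase-3 D3A mutant, all three cleavage aspartates alanine · Controls – DMSO-only low control, 5 µM PC-3 D3A high control · Schedule – 1 h compound preincubation, 2 h substrate hydrolysis at 25 °C · Signal – 405 nm absorbance of p-nitroaniline, reads at 0 and 120 min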
# procasp7 counter – activates human procaspase-7, counter-screen for procaspase-3 activators; P55210; recombinant procaspase-7, Ac-DEVD-pNA absorbance 405 nm; D23A/D198A/D206A triple mutant, cannot self-cleave; scale: DMSO 0, 5 µM enzyme 100; activation, % at 8.5 µM; hit rate 0.093% among 330,000; AID 463210;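 active means percent activation above the screen-wide mean plus 3 SD, cut at about 25% in these data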
#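 Replicates: singlicate. Assay system: Procaspase-7 triple mutant (PC-7 D3A). Signal: 405 nm absorbance of p-nitroaniline. Times: 1 h preincubation, 2 h reaction. Buffer or medium: Zinc-free HEPES pH 7.4 with 300 mM NaCl, 0.01% Triton X-100. Also added: DEVD-pNA substrate. Benchmarks: DMSO wells as 0%, DMSO with 5 µM added PC-7 as 100%.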
# CHT PAM – allosterically activates the human high affinity choline transporter. CHT-expressing cells, membrane potential dye, choline EC20; active compounds read high; LV-AA mutant CHT in HEK293 cells. B-score at 10 µM. hit rate 0.49% among 310,000. AID 488977;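 active means initial fluorescence not abnormally high and integrated response B-score, plate-corrected, over 3 SD above library mean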
# CHT act confirm – human CHT activation, confirmatory screen | shares compounds with CHT PAM | hit rate 91% among 2,500 | activation, % at 10 µM | CHT-expressing cells, membrane potential dye fluorescence (FDSS); % of choline EC20–EC90 response window; HEK293 expressing CHT LV-AA mutant; choline added at its EC20;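 active means primary screen active, with duplicate mean activation above negative control mean plus 3 SD, cut at about 11% in these data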
# HEK293 MP dye – CHT activator counter-screen hit in parental HEK293 cells; shares compounds with CHT PAM; membrane potential dye fluorescence (FDSS); measured after EC20 choline addition; ratio readout change at 10 µM, hits read low; hit rate 62% among 2,500; AID 623908;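 active means duplicate-averaged ratio beyond 3 SD from buffer wells, up or down, though filed actives are nearly all decreases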
# Starred values were filed as active, the others as inactive; i = inactive; x = not tested or not shown.
SMILES,CHT block,procasp3 activ,procasp7 counter,CHT PAM,CHT act confirm,HEK293 MP dye
O=C(Nc1scc(-c2ccccc2)c1C(=O)O)c1ccc(F)cc1,i,-4,-9,i,x,x
Cc1noc(C)c1CSc1nc2ccccc2c(=O)n1-c1ccccc1,i,-7,-2,9.3*,35*,i
CCN1C(=O)CSC1=Nc1ccc(OC)cc1,i,-1,3,i,x,x
CCOC(=O)C1=C(N)OC2=C(C(=O)CC(C)(C)C2)C1c1ccc(CC)s1 (stereo unspecified),i,3,-11,7.6*,21*,i
Cc1ccc(N)c2c1OCCC2=O,i,-5,4,i,x,x
COc1ccccc1CNc1nc2ccccc2n1CCN1CCCCC1,i,5,-2,6.3*,40*,-22*
c1cncc(-c2nc(NCC3CCCO3)c3ccccc3n2)c1 (stereo unspecified),i,-2,8,i,22*,-33*
COc1cc(S(=O)(=O)N2CCCC2)c(C)cc1C,i,1,8,i,x,x
Cc1ccc(NS(=O)(=O)c2cc(N)ccc2Cl)c(C)c1,i,0,2,i,x,x
CCOc1cc(CNCc2ccncc2)cc(Cl)c1OC,i,3,7,i,x,x
COc1cc(NC(=O)CN2C(=O)C(c3ccccc3)=NC23CCCCCC3)cc(OC)c1,i,3,8,7.6*,6,i
COC(=O)CSc1cc(C)nc2ccc(OC)cc12,i,-2,5,i,44*,-50*
CC(=O)Nc1ccc(NC(=O)C(C)Oc2ccc(Cl)cc2Cl)cc1 (stereo unspecified),i,2,-10,i,x,x
Cc1cc(OC(C)C(=O)NCCN2CCOCC2)c2c(C)c(C)c(=O)oc2c1 (stereo unspecified),i,10,-1,i,58*,-56*
Cc1ccc(O)c(CNCCNCc2cc(C)ccc2O)c1,i,1,3,i,x,x
Cc1ccc2c(c1)nnn2C1CCN(C(=O)c2ccccc2F)CC1,i,7,-9,i,x,x
CC(C)C[C@H](NC(=O)c1cc2cc(Cl)ccc2n1C)C(=O)N1CCC(C(=O)O)CC1,i,x,x,i,x,x
CC(OC(=O)CC(NC(=O)c1ccccc1Cl)c1ccccc1)C(=O)Nc1cccc(Cl)c1Cl (stereo unspecified),i,9,3,i,31*,i
CC(=O)c1ccc(NC(=O)Nc2cccnc2)cc1,i,x,x,i,x,x
COc1ccc(S(=O)(=O)Nc2cccc3c2O[C@H](CN(C)C(=O)Nc2ccccc2)[C@@H](C)CN([C@H](C)CO)C3=O)cc1,x,9,9,x,x,x
COC(=O)Cn1c2c(c3cc(C)ccc31)CCCC2,i,3,12,i,x,x
COc1cc2cc[n+](Cc3ccc([N+](=O)[O-])cc3)cc2cc1OC,i,3,-2,7.1*,71*,-79*
CCN(CC)CCN1C(=O)C2C(C(=O)Nc3cc(C)cc(C)c3)C3C=CC2(O3)C1C(=O)NC1CCCCC1 (stereo unspecified),i,-3,0,i,x,x
CC(/C=C/c1ccco1)=N/NC(=O)OC(C)(C)C,i,2,0,i,x,x
CCC1=C(OC(=O)N(CC)CC)N2C(=O)OC(=NCC3CC3)[C@]2(Cc2ccccc2)[C@H]2C1=CC[C@H]1C(=O)N(c3ccccc3)C(=O)[C@H]12,i,17,8,i,x,x
SMILES,CHT block,procasp3 activ,procasp7 counter,CHT PAM,CHT act confirm,HEK293 MP dye
COc1cc2c(cc1OC)C(c1cccc([N+](=O)[O-])c1)N(C(=O)c1ccc(F)cc1)CC2 (stereo unspecified),i,4,3,7.1*,46*,i
Cc1ccc2cc(C)c(NCCO)nc2c1,i,1,-11,8.1*,31*,-52*
CC(CCCN(C)C)C(Cc1ccccc1)c1ccccc1 (stereo unspecified),i,-1,11,i,x,x
COc1cc(/C=C/C(=O)NC(C)CCc2ccccc2)cc(OC)c1OC (stereo unspecified),i,5,-2,i,0,i
Cc1cc2ccccc2n1CCNC(=O)C1CCCC1,i,0,2,i,2,i
COc1ccc(Cc2nnc(NC(=O)c3ccccc3F)s2)cc1OC,i,10,14,i,x,x
O=C(CSc1nnc(SCc2ccccc2)s1)N/N=C/c1ccc(C(=O)O)cc1,i,1,2,i,x,x
Cc1oc(-c2cccs2)nc1CNC[C@H]1O[C@@H](n2cnc3c(N)ncnc32)[C@H](O)[C@@H]1O,x,5,14,x,x,x
c1csc(-c2nc(NCC3CCCO3)c3ccccc3n2)c1 (stereo unspecified),i,1,1,i,x,x
N#C/C(=C\c1c(N2CCOCC2)nc2ccccn2c1=O)C(=O)NC1CCS(=O)(=O)C1 (stereo unspecified),i,-3,-7,9.6*,10*,-54*
Cc1oc(-c2ccc(Cl)cc2)nc1CN1CCCC(C(=O)NC2CC2)C1 (stereo unspecified),i,8,-11,i,x,x
O=C(c1ccccc1-c1ccccc1)N1CCN(c2ccccn2)CC1,i,0,-9,i,38*,i
COc1ccc(Oc2nc(-c3ccccn3)ncc2OC)cc1,i,1,11,i,x,x
CC1CCC(NC(=O)CCCn2sc3ccccc3c2=O)CC1 (stereo unspecified),i,4,-8,8.7*,27*,i
CCN(CC)CCCN(C(=O)c1ccco1)c1nc(-c2ccc(C)cc2)cs1,i,8,5,i,x,x
CCC1(O)CC(c2ccccc2)=NN1C(=O)c1ccccc1F (stereo unspecified),i,-5,1,i,x,x
c1cncc(Nc2nc(-c3cccnc3)cs2)c1,i,3,-4,6.9*,43*,-45*
COC(=O)/C(C#N)=C/c1c(N2CCN(C)CC2)nc2ccccn2c1=O,i,4,-7,7.3*,48*,-56*
CC(NC(=O)COC(=O)c1ccc(CO)cc1)C1CC2CCC1C2 (stereo unspecified),x,3,2,x,x,x
COc1ccccc1NC(=O)NNC(=O)CCc1ccccc1,i,0,-2,i,x,x
Cc1cnc(C(=O)Nc2cccc3ncccc23)cn1,i,3,4,8*,43*,-47*
COc1ccc(-c2c[n+](CC(=O)c3cccs3)c3n2CCC3)cc1,i,5,-6,i,44*,-31*
